Experimental data from publication PMC10786240 (Antiviral research, 2019).

Legend:
human OSBP = biological target: T1, human OSBP (Homo sapiens, UniProt P22059); assay: 96-well [3H]-25-OHC competitive binding assay, OSBP; settings: compound at 10,000 nM; 20 nM 3H-25-OHC
T1 sequence (P22059 1-807): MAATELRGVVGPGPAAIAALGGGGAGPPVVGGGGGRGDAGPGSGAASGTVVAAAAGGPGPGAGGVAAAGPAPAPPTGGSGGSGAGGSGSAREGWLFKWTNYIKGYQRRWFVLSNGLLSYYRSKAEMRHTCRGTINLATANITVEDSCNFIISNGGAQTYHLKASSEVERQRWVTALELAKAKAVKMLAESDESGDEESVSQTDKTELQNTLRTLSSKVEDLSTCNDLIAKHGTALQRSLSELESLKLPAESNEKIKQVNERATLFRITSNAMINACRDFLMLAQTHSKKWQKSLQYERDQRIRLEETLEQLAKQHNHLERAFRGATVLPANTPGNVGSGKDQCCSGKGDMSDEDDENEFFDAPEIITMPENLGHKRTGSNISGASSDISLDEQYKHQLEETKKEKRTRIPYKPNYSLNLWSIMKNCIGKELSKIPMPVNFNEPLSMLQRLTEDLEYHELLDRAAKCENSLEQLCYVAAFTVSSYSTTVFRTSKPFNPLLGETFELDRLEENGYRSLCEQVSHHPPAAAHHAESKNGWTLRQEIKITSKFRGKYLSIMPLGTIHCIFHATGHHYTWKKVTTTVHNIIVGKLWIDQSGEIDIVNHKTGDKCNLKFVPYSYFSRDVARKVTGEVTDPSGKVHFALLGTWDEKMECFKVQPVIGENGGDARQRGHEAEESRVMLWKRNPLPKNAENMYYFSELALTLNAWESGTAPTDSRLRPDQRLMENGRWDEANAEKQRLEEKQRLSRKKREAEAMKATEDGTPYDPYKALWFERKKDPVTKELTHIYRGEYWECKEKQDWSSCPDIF

[1] = tested on: OSBP localization in HCT-116 cells; assay: immunofluorescence imaging of endogenous OSBP localization; assay type: cell-based
immortalized cell lines = assay: 48 h assay for cell metabolic activity; assay type: cell-based; settings: at <10,000 nM concentrations, Fig. 4B, Supp. Fig. 1
HeLa cells = assay: 48 h cytotoxicity assay; assay type: cell-based; settings: 48 h; compound at 10,000 nM with OSW-1
OSBP = settings: in vitro; cited from earlier work
HCT-116 cells = assay: Trypan Blue cell viability assay; assay type: cell-based; settings: 24 h, OSW-1 1 nM, ITZ, THEV, TTP 10,000 nM, each alone
[2] = tested on: N-terminal OSBP FFAT domain with VAP-A; settings: BiMC assay; cited from earlier work
[3] = tested on: OSBP levels in HCT-116 and HEK293 cells; assay: OSBP expression in cells upon 24 h compound treatment; assay type: cell-based, human
Procedure, shortened: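 HCT-116 (McCoy's 5A, 10% serum, 1% penicillin-streptomycin) or HEK293 cells seeded 5×10^5 per well, 20 h at 37 °C. Compound diluted from stock in complete medium, alone or with 1 nM OSW-1 co-treatment, for 24 h; DMSO vehicle control. Lysates immunoblotted for OSBP (A-5 antibody), β-actin as loading reference. Bands averaged over independent experiments.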

human ORP4 = biological target: T2, human ORP4 (Homo sapiens, UniProt Q969R2); assay: 96-well [3H]-25-OHC competitive binding assay, ORP4; settings: compound at 10,000 nM; 20 nM 3H-25-OHC
T2 sequence (Q969R2 1-916): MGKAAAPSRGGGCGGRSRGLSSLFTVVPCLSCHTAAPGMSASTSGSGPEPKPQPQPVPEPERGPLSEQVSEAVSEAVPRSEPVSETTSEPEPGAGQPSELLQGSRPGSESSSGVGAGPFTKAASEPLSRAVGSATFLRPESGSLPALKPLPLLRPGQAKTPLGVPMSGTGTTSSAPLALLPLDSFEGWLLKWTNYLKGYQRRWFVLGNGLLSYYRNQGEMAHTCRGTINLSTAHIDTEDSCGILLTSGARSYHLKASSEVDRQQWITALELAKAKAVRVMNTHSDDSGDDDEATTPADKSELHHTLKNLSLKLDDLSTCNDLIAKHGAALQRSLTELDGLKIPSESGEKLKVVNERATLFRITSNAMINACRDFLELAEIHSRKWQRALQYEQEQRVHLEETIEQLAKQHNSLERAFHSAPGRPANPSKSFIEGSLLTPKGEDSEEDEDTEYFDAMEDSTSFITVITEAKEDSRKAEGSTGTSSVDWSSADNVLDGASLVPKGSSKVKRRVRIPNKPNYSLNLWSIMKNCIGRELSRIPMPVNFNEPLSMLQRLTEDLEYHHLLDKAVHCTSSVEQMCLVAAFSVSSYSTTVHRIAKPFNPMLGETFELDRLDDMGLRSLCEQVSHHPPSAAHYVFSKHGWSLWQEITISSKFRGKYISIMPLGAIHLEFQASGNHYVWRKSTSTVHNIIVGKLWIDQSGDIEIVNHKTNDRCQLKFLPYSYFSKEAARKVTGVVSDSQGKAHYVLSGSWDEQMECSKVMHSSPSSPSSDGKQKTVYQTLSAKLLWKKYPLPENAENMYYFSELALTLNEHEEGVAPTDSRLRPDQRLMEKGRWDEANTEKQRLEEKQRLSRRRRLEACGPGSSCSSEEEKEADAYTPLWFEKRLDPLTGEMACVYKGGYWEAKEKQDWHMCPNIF
Procedure, shortened: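 Inhibition of 20 nM [3H]-25-OHC binding to human ORP4 overexpressed in […] cell lysate, run in 96-well competitive format; […].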

SMILES: C[C@@H](NC(=O)c1cccc(-c2cnc(-c3cc4ccccc4cn3)[nH]2)c1)c1ccc(F)cc1 [TTP]
- inhibition of 25-OHC binding to OSBP (human OSBP): no 25-OHC inhibition binding
- OSBP cellular localization on co-administration with OSW-1 ([1]; 24 h, 10,000 nM compound with 1 nM OSW-1): low expression of OSBP with a pattern not consistent with the OSW-1 alone or TTP alone treatment
- OSBP cellular localization ([1]; 24 h, OSW-1 1 nM, 25-OHC, ITZ, TTP, THEV 10,000 nM, Golgi marker TGN46): induces a tight colocalization of OSBP with the Golgi marker with a perinuclear pattern close to the vehicle (DMSO) treated cell
- antiproliferative activity (immortalized cell lines): no antiproliferative activity
- effect of co-administration on antiproliferative OSW-1 activity, HeLa (HeLa cells): does not significantly affect the antiproliferative OSW-1 activity
- inhibition of OSBP cholesterol transport between vesicles (OSBP): shown to inhibit the ability of OSBP to transport cholesterol between vesicles
- effect on cell population (cell counting after Trypan blue staining) (HCT-116 cells): does not affect the cell population
- inhibition of OSBP FFAT domain interaction with VAP-A [2]: Neither ITZ (3) or TTP (5) substantially inhibited
- effect of co-administration on OSW-1-induced reduction of OSBP levels ([3]; 10,000 nM compound with 1 nM OSW-1, HEK293 and HCT116): has no effect on OSBP levels
- effect on OSBP cellular levels ([3]; OSW-1 1 nM, Taxol 10 nM, ITZ, THEV, TTP 10,000 nM, HEK293 and HCT-116): do not reduce OSBP levels
- inhibition of 25-OHC binding to ORP4 (human ORP4): no 25-OHC inhibition binding
